Bioassay records (PubChem BioAssay)
The list is not random: actives were taken first. Their share in the collection is about 1.8%.
M4 PAM = human M4 muscarinic receptor positive allosteric modulators, primary screen, CHO-K1 cells, Fluo-8 calcium fluorescence. Muscarinic acetylcholine receptor M4 (Homo sapiens), P08173. CHO-K1 hM4/Gqi5, ACh EC20; 0% = ACh EC20, 100% = maximal ACh. activation, % at 3 µM. 360,000 compounds, 0.4% hits;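 active = activation above its plate's cutoff, the mean activation of sample wells plus 3 SD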
Target sequence (P08173 whole entry, looked up): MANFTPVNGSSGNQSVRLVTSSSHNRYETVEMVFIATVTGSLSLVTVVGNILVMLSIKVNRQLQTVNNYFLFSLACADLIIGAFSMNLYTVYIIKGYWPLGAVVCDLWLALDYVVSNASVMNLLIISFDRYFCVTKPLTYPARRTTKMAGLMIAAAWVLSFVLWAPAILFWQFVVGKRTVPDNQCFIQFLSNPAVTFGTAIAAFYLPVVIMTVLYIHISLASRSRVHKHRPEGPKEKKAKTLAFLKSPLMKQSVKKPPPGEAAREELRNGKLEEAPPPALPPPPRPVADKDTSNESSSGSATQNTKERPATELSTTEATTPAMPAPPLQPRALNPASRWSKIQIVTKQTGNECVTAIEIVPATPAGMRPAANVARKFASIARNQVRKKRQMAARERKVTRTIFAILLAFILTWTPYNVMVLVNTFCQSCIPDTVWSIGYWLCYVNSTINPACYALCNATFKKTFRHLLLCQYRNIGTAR
M5 PAM = human M5 muscarinic receptor positive allosteric modulators, primary screen, CHO-K1 cells, Fluo-8 calcium fluorescence. Muscarinic acetylcholine receptor M5 (Homo sapiens), P08912. CHO-K1 hM5, ACh EC20 PAM; 0% = ACh EC20, 100% = ACh EC100. activation, % at 3 µM. 360,000 compounds, 0.3% hits;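 active = activation above the run cutoff, the mean activation of all test compounds plus 3 SD, cut at about 18% in these data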
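system = human M5 receptor in CHO-K1 cells | compound = one concentration, 3 µM final (nominal) | schedule = Post-acetylcholine fluorescence recording 140 s | signal = Fluo-8 calcium dye fluorescence, kinetic read | benchmarks = low control EC20 acetylcholine (0%), high control EC100 acetylcholine (100%) | repeats = singlicate, one well per test compound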
M4 antag = human M4 muscarinic receptor antagonists, primary screen, CHO cells, Fluo-8 calcium fluorescence | Muscarinic acetylcholine receptor M4 (Homo sapiens), P08173 | 360,000 compounds, 0.73% hits | CHO-hM4 cells, ACh EC80 | inhibition, % at 3 µM;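 active = inhibition above its plate's cutoff, the mean inhibition of sample wells plus 3 SD, cut at about 27% in these data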;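 also: 0% = acetylcholine EC80 with DMSO and 100% = DMSO without agonist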
M4 ag = human M4 muscarinic receptor agonists, primary screen, CHO-K1 cells, Fluo-8 calcium fluorescence; Muscarinic acetylcholine receptor M4 (Homo sapiens), P08173; CHO-K1 hM4/Gqi5; vehicle 0%, full acetylcholine response 100%; activation, % at 3 µM; 360,000 compounds, 0.14% hits; AID 624127, 2012;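 active = activation above the run mean over all test wells plus 3 SD, cut at about 32% in these data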;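 also: peak over basal fluorescence ratio per well then scaled between controls; 0% = DMSO wells and 100% = acetylcholine at EC100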
CHRM5 antagonist = human M5 muscarinic receptor antagonists, primary screen, CHO cells, Fluo-8 calcium fluorescence | Muscarinic acetylcholine receptor M5 (Homo sapiens), P08912 | CHO-hM5 cells, ACh EC80 | inhibition, % at 3 µM | 360,000 compounds, 0.59% hits;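 active = inhibition above a per-plate cutoff, the mean of that plate's test compounds plus 3 SD, cut at about 27% in these data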;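 also: 0% = acetylcholine EC80 with DMSO and 100% = DMSO without agonist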
M5 ag = human M5 muscarinic receptor agonists, primary screen, CHO-K1 cells, Fluo-8 calcium fluorescence; Muscarinic acetylcholine receptor M5 (Homo sapiens), P08912; CHO-K1 hM5 cells; 0% DMSO wells, 100% maximal acetylcholine response; activation, % at 3 µM; 360,000 compounds, 0.19% hits; AID 624037, 2012;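 active = activation above the run's mean over test compounds plus 3 SD, cut at about 23% in these data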;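 also: signal is peak over basal fluorescence ratio across the kinetic read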
Numbers without * were called inactive.

SMILES	M4 PAM	M5 PAM	M4 antag	M4 ag	CHRM5 antagonist	M5 ag
C[n+]1ccccc1/C=C/c1cc(Br)ccc1O	-13	-16	12	1	34*	-2
CCC(C)[C@H](NC(=O)N1CC(=O)Nc2ccccc21)C(=O)N1CCC[C@@H]1C(=O)O (stereo not given in full)	-1	-3	-14	0	5	1
COc1ccc(C(=O)NC(=S)NNC(=O)c2ccccc2C)cc1	-51	-27	12	123*	28*	59*
COc1ccc(N2CCN(C(c3ccc4ncccc4c3)c3nnnn3C(C)C)CC2)cc1 (stereo not given)	10	1	4	0	5	-2
CCN(CC)S(=O)(=O)c1ccc(OC)c(NC(=S)Nc2ccc(C)c(C)c2)c1	10	-4	-17	0	-2	-4
COC(=O)C1=NN(c2ccc(C)cc2)C2(S1)SC(C(C)=O)=C(C)N2c1ccccc1 (stereo not given)	0	21*	22	2	0	-1
COCCN(C(=O)CCC(=O)Nc1cc(C)on1)C(C(=O)NC1CCCC1)c1ccccc1F (stereo not given)	-20	28*	75*	0	17	6
COc1ccc(CCC(=O)Nc2nc(C)c(C(=O)N(C)C)s2)cc1	0	-4	13	1	4	-1
CC1=C(C)CC(C(=O)NC2CCCC2)C(C(=O)O)C1 (stereo not given)	8	5	2	1	2	-2
C/C(=N\Nc1ncnc2sc(C)c(C)c12)c1ccccn1	5	22*	-17	2	-22	-1
CSc1ccc(CN(C)CC(=O)NC(=O)NCCC2=CCCCC2)cc1	0	-11	1	1	18	-7
N#C/C(=C\c1coc2ccc(O)cc2c1=O)C(=O)Nc1nc2ccccc2s1	-38	-28	39*	67*	48*	105*
O=S(=O)(Nc1nc2ccccc2[nH]1)c1ccc2ccccc2c1	-33	-16	70*	2	39*	-7
O=C(OCn1ncc(Cl)c(Cl)c1=O)c1cccc(C(F)(F)F)c1	-17	3	58*	3	20	-4
Cc1ccc(-c2noc(CCCC(=O)NCC3CCCO3)n2)cc1 (stereo not given)	2	-2	-4	5	3	0
Cc1cc(C)c2c3c(sc2n1)C(=O)N(c1ccccc1)CC(=O)N3	17	-1	32*	3	3	-1
CCC(C)(C)NC(=O)C(c1ccccn1)N(C(=O)c1csnn1)C1CCCCC1 (stereo not given)	3	23*	1	1	-6	0
COc1cccc(-c2csc(N3CCN(C(=O)Nc4ccc(Cl)cc4)CC3)n2)c1	-21	-34	20	13	28*	-4
COc1cc(Cl)ccc1OC1(C)CCN(Cc2c(F)cccc2F)C1 (stereo not given)	-1	-4	-23	1	6	-3
COc1ccccc1N1CCN(C(=O)c2oc3ccccc3c2C)CC1	-10	-6	10	13	5	1
COC(=O)c1cccc(NC(=S)NCc2ccc(Cl)cc2)c1	-6	-9	6	16	13	14
O=C(COC(=O)c1ccccc1O)NCCc1c[nH]c2ccccc12	2	-19	-1	5	12	-2
CCCCCCCCCCCCN1[C@@H](CC(C)=O)c2cc(F)ccc2S1(=O)=O	8	-1	-9	1	0	0
CCC(C)NC(=O)CN(c1ccc(Cl)c(Cl)c1)S(C)(=O)=O (stereo not given)	-5	-1	20	2	1	-3
Cc1sc2ncnc(N3CCCCC3)c2c1C	8	-6	-6	3	0	4
SMILES	M4 PAM	M5 PAM	M4 antag	M4 ag	CHRM5 antagonist	M5 ag
OCCC1CN(Cc2ccncc2)CCN1C1CCCC1 (stereo not given)	-5	-3	-2	0	2	-4
CCn1nccc1C(=O)NC1=C(C#N)CCC1	-8	1	12	1	3	1
CCCCN(C(=O)C1CCC1)c1c(N)n(CCC)c(=O)[nH]c1=O	1	4	4	0	4	0
C#Cc1ccc(CN2CCC(C(=O)Nc3ccc(Oc4ccccc4)nc3)CC2)cc1	-6	-5	-3	12	5	-1
CN1C=CC(C(C(N)=O)c2ccccc2)c2ccccc21 (stereo not given)	11	0	-10	1	-3	0
O=C(Nc1ccccc1)Nc1ccc(Br)cc1F	-28	-19	54*	7	28*	0
O=C(NC1CCCC1)C(C1CC1)n1c(C2CCCC2)nc2ccccc21 (stereo not given)	6	0	-21	1	5	-1
CCc1nnc(NC(=O)CCN2C(=O)/C(=C/c3cc(OC)c(OC)c(OC)c3)SC2=S)s1	15*	4	-28	2	-11	-3
Cc1cc(NC(=O)C(C)Sc2nc(-c3ccccc3)cc(=O)[nH]2)no1 (stereo not given)	4	-3	5	-1	9	0
CC(=O)Nc1c(O)nc(SCC(=O)Nc2cccc(C)c2)[nH]c1=O	42*	1	-3	2	1	4
COC(=O)C1=NN(c2ccccc2)C2(S1)SC(C(C)=O)=C(C)N2c1ccccc1 (stereo not given)	14	13	-2	-1	-2	-9
CC1(C)Cc2c(c(N3CCOCC3)nc3sc(C(=O)Nc4cccc(Cl)c4)c(N)c23)CO1	18*	13	-5	2	-12	-1
COC(=O)[C@@]12C[C@@H](CC(=O)N3CCCC3)C(=O)N(Cc3ccc4c(c3)OCO4)C1=CCC(C)(C)C2	-2	-1	-14	11	4	3
OCC[C@@H]1C[C@H](O)[C@@H](O)[C@@]2(OCc3cc(C(F)(F)F)ccc32)O1	13	0	-16	1	-1	0
CCN(CC)C(=O)c1oc2ccc(S(=O)(=O)N3CCCCCC3)cc2c1C	-6	-11	5	11	9	3
CCOC(=O)/C(=C/C=C1\Sc2ccccc2N1CC)C(C)=O	-9	-16	14	18	23	47*
CCCc1nc2c3ccccc3ccn2c1Cc1cccc(F)c1	-17	-22	57*	-1	47*	-8
CN(C(=O)CSc1nc2[nH]ncc2c(=O)[nH]1)c1ccccc1	18*	7	-8	0	-16	-2
